In PubChem BioAssay:
The source made the active and inactive calls.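 The calls were made as follows, unless noted: active = inhibition of the reporter signal at or above 50%; inactive = inhibition below 50%.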

Assays:
[1] = inhibitors of TNFa-induced NFkB p65 translocation, primary screen, imaging, HUVEC, MLSMR starter and 10KST1 sets (AID 438;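 active = inhibition above 20% together with a positive visual image hit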;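 also: compound added about 3h40 before a 20 min TNFalpha stimulation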;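 as to inhibition: signal is the nuclear over cytoplasmic p65 intensity ratio per well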); conditions: HUVEC TNFa-induced p65 nuclear translocation; cell count: measured here: nuclei count (cytotoxicity indicator), at 2.08 µM; inhibition: at 2 µM, stronger effect = higher value, 0% TNFa-plus-vehicle, 100% no-TNFa wells
[2] = inhibitors of mutant huntingtin aggregation, primary screen, imaging, exon1htt(103Q)mCFP cells, high-content imaging (AID 483;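 active = visual image review flags a hit and inhibition of aggregation exceeds 20%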;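 also: compound exposure lasted 3 days before fixation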;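 as to nuclei count: percent of the per-plate median nuclei count of sample wells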); conditions: exon1htt(103Q)mCFP cell line, aggregate imaging, at 2 µM; inhibition of aggregation: stronger effect = higher value; nuclei count: measured here: cell count, toxicity
[3] = inhibitors of E-selectin induction by TNFa, primary screen, imaging, HUVEC, immunofluorescence, MLSMR starter and 10KST1 sets (AID 487;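 active = visually confirmed hit in the image check and inhibition above 20%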;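 as to inhibition: signal is fraction of cell area covered by stained E-selectin grains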;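 as to nuclei count: 100% = median nuclei count of all wells on the same plate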); conditions: HUVEC TNFalpha-induced E-selectin immunofluorescence imaging, at 2 µM; inhibition: stronger effect = higher value; nuclei count: measured here: cell number, toxicity
[4] = biological target: Voltage-gated potassium channel subunit beta-2 (Rattus norvegicus) (UniProt P62483); assay: KvBeta enzyme negative modulators, primary screen, biochemical, NADPH fluorescence (AID 622;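 active = fluorescence slope higher than the sample average by over 3 SD, cut at about -0.22 in these data, passing the limit was not always enough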;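 also: slope of raw intensity against log time taken from 70 to 1610 s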); conditions: recombinant KvBeta, 4-cyanobenzaldehyde reduction, at 10 µM, stronger effect = higher value
[5] = biological target: Voltage-gated potassium channel subunit beta-2 (Rattus norvegicus) (UniProt P62483); assay: KvBeta positive modulators, primary screen, biochemical, NADPH fluorescence (AID 623;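 active = NADPH fluorescence slope more negative than the mean of all samples by about 3 SD, 99.7% confidence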;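 also: fluorescence intensity change per second fitted from 20 to 320 s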); conditions: Recombinant KvBeta, NADPH fluorescence decrease slope, 10 min; at 10 µM; stronger effect = lower value
[6] = biological target: Muscarinic acetylcholine receptor M4 (Homo sapiens) (UniProt P08173); assay: compounds altering M4/GIRK thallium flux, either direction, primary screen, M4 allosteric agonist project, cell-based, HEK293 M4/GIRK, BTC-AM (AID 625;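 active = fluorescence slope after compound addition differing from the mean of all tested samples at 99.7% confidence, mostly higher but some lower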;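 also: thallium influx through GIRK channels coupled to M4 in HEK293 cells with BTC-AM dye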); conditions: at 10 µM, actives lie on both sides
How it was run: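 assay system = HEK293 cells with M4 receptor and GIRK channels | medium = pH 7.3 thallium assay buffer | doses = 10 µM final, single point | timing = cells overnight at 37 °C, BTC-AM loading 1 h, reads 2 min total | signal = BTC-AM fluorescence, 1 Hz kinetic reads | read-out = post-addition slope, 15–24 s, of baseline-normalized fluorescence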

[7] = inhibitors of Sendai virus-induced IRF3 signaling, primary screen, TLR/RLR signaling modifier project, cell-based, Sendai virus stimulus, luciferase, 10K MLSCN set (AID 602276;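 active = inhibition at or above 50% at 10 µM; inactive = inhibition below 50%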;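 also: firefly luciferase from ISG56 promoter only with Renilla not read in this screen; 0% = Sendai virus plus DMSO and 100% = medium plus DMSO without virus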); conditions: HEK293 RL24 IRF3 luciferase reporter, at 10 µM, stronger effect = higher value
[8] = inhibitors of poly I:C-induced TLR3 signaling, primary screen, cell-based, poly I:C stimulus, luciferase, 10K MLSCN set (AID 602277); conditions: HEK293-TLR3 RL24 IRF3 luciferase reporter, at 10 µM, stronger effect = higher value

Muscarinic acetylcholine receptor M4 (Homo sapiens), sequence (P08173 whole entry, looked up): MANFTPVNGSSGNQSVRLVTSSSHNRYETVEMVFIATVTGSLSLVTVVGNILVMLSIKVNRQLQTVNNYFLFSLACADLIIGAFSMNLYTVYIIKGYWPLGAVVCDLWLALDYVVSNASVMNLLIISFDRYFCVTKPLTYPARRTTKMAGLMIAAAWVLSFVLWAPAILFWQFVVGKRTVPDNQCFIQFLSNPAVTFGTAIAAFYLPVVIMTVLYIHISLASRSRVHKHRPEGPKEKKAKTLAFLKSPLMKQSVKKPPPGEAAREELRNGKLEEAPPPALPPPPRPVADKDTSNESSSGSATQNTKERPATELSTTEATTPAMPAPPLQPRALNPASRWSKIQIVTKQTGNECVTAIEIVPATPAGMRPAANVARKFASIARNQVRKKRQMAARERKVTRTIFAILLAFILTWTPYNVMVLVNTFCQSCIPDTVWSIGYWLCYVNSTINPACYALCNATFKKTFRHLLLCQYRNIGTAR
Voltage-gated potassium channel subunit beta-2 (Rattus norvegicus), sequence (P62483 whole entry, looked up): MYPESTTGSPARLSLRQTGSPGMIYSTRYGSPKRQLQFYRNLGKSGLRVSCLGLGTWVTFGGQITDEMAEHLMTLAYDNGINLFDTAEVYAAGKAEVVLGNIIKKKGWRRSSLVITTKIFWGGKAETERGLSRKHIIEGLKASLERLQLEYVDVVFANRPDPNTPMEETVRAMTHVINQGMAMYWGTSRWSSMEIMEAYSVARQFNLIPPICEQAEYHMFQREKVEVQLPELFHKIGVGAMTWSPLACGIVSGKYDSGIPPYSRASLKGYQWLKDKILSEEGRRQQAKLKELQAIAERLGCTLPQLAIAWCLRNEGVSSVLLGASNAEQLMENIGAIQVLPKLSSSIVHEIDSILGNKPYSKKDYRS

SMILES | cell count [1] | inhibition [1] | inhibition of aggregation [2] | nuclei count [2] [%] | inhibition [3] | nuclei count [3] [%] | fluorescence slope [4] | NADPH fluorescence slope [5] | fluorescence slope [6] | inhibition [7] | inhibition [8]
CSc1ccccc1NS(=O)(=O)c1ccccc1 | 558 | -1% (inactive) | -14.6% (inactive) | 96.9 | -8.2% (inactive) | 105 | -0.454 (inactive) | 1.4e-05 (inactive) | 0.00445 (inactive) | 13% (inactive) | 12.9% (inactive)
Cc1c(/C(O)=C2/C(=O)C(=O)N(CCN3CCOCC3)C2c2cccs2)cnn1-c1ccccc1 (stereo not drawn) | 566 | 13.4% (inactive) | -5% (inactive) | 103 | 21.8% (inactive) | 97.7 | -0.502 (inactive) | -0.000209 (inactive) | 0.00361 (inactive) | 2.43% (inactive) | 21.8% (inactive)
O=C(Cc1c(O)c2ccccc2[nH]c1=O)NCc1ccc(F)cc1 | 251 | 4.3% (inactive) | 18.1% (inactive) | 61.3 | -25.6% (inactive) | 115 | -0.544 (inactive) | -2e-05 (inactive) | 0.00681 (inactive) | 20.7% (inactive) | 24.8% (inactive)
COCCn1c(SCC(=O)Nc2nnc(C)s2)nnc1-c1ccncc1 | 564 | -7.5% (inactive) | 7.7% (inactive) | 99.2 | -32.1% (inactive) | 115 | -0.172 (inactive) | -1.8e-05 (inactive) | 0.00934 (inactive) | 18.4% (inactive) | -2.25% (inactive)
COc1ccc(S(=O)(=O)NC(CC(=O)NCc2ccco2)c2ccco2)cc1 (stereo not drawn) | 621 | 8.2% (inactive) | 0.5% (inactive) | 114 | -67.3% (inactive) | 97.1 | -0.566 (inactive) | -3e-05 (inactive) | 0.00653 (inactive) | 19.3% (inactive) | 20.6% (inactive)
Cn1c(=O)c(-c2ccccc2)nn2c3ccccc3nc12 | 704 | -35.3% (inactive) | 22.1% (inactive) | 96.1 | -79.5% (inactive) | 113 | -0.19 (inactive) | 4.4e-07 (inactive) | 0.00522 (inactive) | 13.7% (inactive) | 17.5% (inactive)
COc1ccccc1-c1noc(-c2cccnc2)n1 | 405 | 0% (inactive) | -5.9% (inactive) | 106 | -6.3% (inactive) | 125 | -0.568 (inactive) | -7.6e-05 (inactive) | 0.00345 (inactive) | -24.5% (inactive) | -87.9% (inactive)
CCn1c(=O)n(CC(=O)NCc2ccccc2OC)c(=O)c2ccccc21 | 467 | -30.1% (inactive) | -16.5% (inactive) | 100 | -106% (inactive) | 92 | -0.555 (inactive) | -4.7e-05 (inactive) | 0.00528 (inactive) | 18.2% (inactive) | 23.1% (inactive)
CC(C)CC(c1nnnn1C1CCCC1)N1CCN(c2ccccc2F)CC1 (stereo not drawn) | 384 | -3.6% (inactive) | 6.8% (inactive) | 91.4 | -26.9% (inactive) | 109 | -0.589 (inactive) | 2e-05 (inactive) | 0.00507 (inactive) | 15.2% (inactive) | 26.4% (inactive)
CC(C)[C@H](NC(=O)OC(C)(C)C)c1nnc(S(=O)(=O)Cc2c(F)cccc2Cl)o1 | 570 | 10.7% (inactive) | -0.1% (inactive) | 89.7 | 36.5% (inactive) | 101 | -0.521 (inactive) | -0.000188 (inactive) | 0.00242 (inactive) | 32.2% (inactive) | 21.7% (inactive)
CN(CC(O)COCc1cccs1)C1CCCCC1 (stereo not drawn) | 305 | 10.6% (inactive) | 1.5% (inactive) | 95.2 | -5.5% (inactive) | 105 | -0.448 (inactive) | -4.5e-05 (inactive) | 0.00729 (inactive) | 11.7% (inactive) | 17.5% (inactive)
Cc1nc2sc(C(c3cccc(F)c3)N3CCN(C(=O)c4ccco4)CC3)c(O)n2n1 (stereo not drawn) | 228 | -2.8% (inactive) | -3.1% (inactive) | 106 | -7% (inactive) | 112 | -0.306 (inactive) | -1.4e-05 (inactive) | 0.00489 (inactive) | -14.2% (inactive) | -22.6% (inactive)
COC(=O)C1(C)NC(c2ccco2)C2C(=O)N(c3ccc(C)cc3)C(=O)C21 (stereo not drawn) | 560 | -17.5% (inactive) | -8.7% (inactive) | 113 | -40.3% (inactive) | 114 | -0.318 (inactive) | -3.5e-05 (inactive) | 0.00521 (inactive) | 14.7% (inactive) | 17.2% (inactive)
COCCNC(=O)c1ccc(Cl)c(Cl)c1 | 283 | -9.1% (inactive) | -23.9% (inactive) | 119 | 4.3% (inactive) | 116 | -0.486 (inactive) | -4.2e-05 (inactive) | 0.00569 (inactive) | -9.14% (inactive) | -8.45% (inactive)
Fc1ccccc1-c1nc(-c2ccccc2)no1 | 632 | 13.8% (inactive) | 3.3% (inactive) | 103 | -5.4% (inactive) | 97.2 | -0.554 (inactive) | -7.9e-05 (inactive) | 0.00608 (inactive) | -27.9% (inactive) | -60% (inactive)
O=C(c1ccc(NS(=O)(=O)c2cccs2)cc1)N1CCCCC1 | 287 | 5% (inactive) | -0.8% (inactive) | 74.9 | -31.7% (inactive) | 96.5 | -0.474 (inactive) | -3.6e-05 (inactive) | 0.00524 (inactive) | 0.00146% (inactive) | -12.6% (inactive)
O=C(NCc1ccco1)Nc1ccc2nsnc2c1 | 683 | -6.1% (inactive) | -22.1% (inactive) | 113 | -138% (inactive) | 119 | -0.445 (inactive) | -2.6e-05 (inactive) | 0.00612 (inactive) | -31.4% (inactive) | -83.7% (inactive)
Cc1cnnc2c1-c1nonc1CC2 | 347 | 2% (inactive) | -17.8% (inactive) | 109 | 5.6% (inactive) | 116 | -0.529 (inactive) | 3.9e-05 (inactive) | 0.00506 (inactive) | 17.8% (inactive) | 14.6% (inactive)
COC(=O)c1ccccc1S(=O)(=O)N(CCCN1CCOCC1)Cc1cccs1 | 328 | 2.1% (inactive) | 2.9% (inactive) | 104 | -43.1% (inactive) | 115 | -0.502 (inactive) | 1.2e-05 (inactive) | 0.00684 (inactive) | 14% (inactive) | 19.2% (inactive)
CC(C(=O)N1c2ccc(F)cc2CCC1C)N1C(=O)c2ccccc2C1=O (stereo not drawn) | 490 | 5% (inactive) | 1.1% (inactive) | 118 | -158% (inactive) | 138 | -0.452 (inactive) | -4.6e-05 (inactive) | 0.00501 (inactive) | 10.8% (inactive) | 11.7% (inactive)
CC1(C)CC(=O)C(C=NCCc2ccc(S(N)(=O)=O)cc2)=C(O)C1 | 601 | -6.1% (inactive) | -14.5% (inactive) | 114 | -11.3% (inactive) | 102 | -0.426 (inactive) | -8.3e-05 (inactive) | 0.00589 (inactive) | 13.2% (inactive) | 20.3% (inactive)
Cc1cc2oc(=O)cc(CN3CCN(Cc4ccc5c(c4)OCO5)CC3)c2cc1C | 362 | 6.8% (inactive) | -15.1% (inactive) | 99.2 | -0.8% (inactive) | 108 | -0.536 (inactive) | -4.3e-05 (inactive) | 0.00603 (inactive) | 5.83% (inactive) | 27% (inactive)
CCN(C(=O)CN1CCN(c2ccccc2OC)CC1)c1c(N)n(Cc2ccccc2)c(=O)[nH]c1=O | 471 | 1.1% (inactive) | -18.1% (inactive) | 63.9 | -52.2% (inactive) | 102 | -0.424 (inactive) | -0.000102 (inactive) | 0.00639 (inactive) | 9.1% (inactive) | 25.4% (inactive)
c1cncc(-c2nnc(-c3ccco3)o2)c1 | 383 | -1.1% (inactive) | -27% (inactive) | 116 | 3.9% (inactive) | 95.6 | -0.532 (inactive) | -1.2e-05 (inactive) | 0.00567 (inactive) | -1.51% (inactive) | -11.7% (inactive)
CC(=O)c1c(C)[nH]c(C(=O)NCc2cccs2)c1C | 471 | 2.9% (inactive) | 15.8% (inactive) | 116 | -76.6% (inactive) | 95.6 | -0.561 (inactive) | -4.9e-05 (inactive) | 0.00619 (inactive) | -3.69% (inactive) | -17.2% (inactive)
COc1ccccc1C(=O)n1nc(-c2ccccc2)nc1N | 354 | -3.3% (inactive) | 9.7% (inactive) | 101 | -55.5% (inactive) | 119 | -0.619 (inactive) | -2.9e-05 (inactive) | 0.00374 (inactive) | 15.7% (inactive) | 11.1% (inactive)
O=C(C1CCC1)N1CCc2cc(S(=O)(=O)N3CCc4ccccc4C3)ccc21 | 299 | 0% (inactive) | 8.8% (inactive) | 113 | -0.1% (inactive) | 118 | -0.411 (inactive) | 7.8e-05 (inactive) | 0.00795 (inactive) | -7.83% (inactive) | 4.09% (inactive)
CCOC(=O)CCC(=O)Nc1ccc(S(=O)(=O)N2CCCC2)cc1 | 720 | -3% (inactive) | 3.2% (inactive) | 98.3 | -15.9% (inactive) | 126 | -0.468 (inactive) | 2.8e-05 (inactive) | 0.00707 (inactive) | -1.78% (inactive) | 100% (active)
